Pf Dd2 growth: inhibitors of Plasmodium falciparum Dd2 growth; 94,000 tested, 2.3% active; P. falciparum Dd2 growth, SYBR Green, 72 h; active compounds read low; AID 1159554; activity change, % at 10 µM; in the data active = activity change below about -80%; inconclusive = no clear call, values can overlap the other calls
T cruzi growth-1: T. cruzi proliferation inhibition; T. cruzi beta-gal in NIH3T3, GalScreen luminescence, 90 h; inhibition, % at 8.34 µM; 77,000 tested, 5.9% active;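 active = mean inhibition above about 93%, with at least 55% of replicates each passing it, limit read from the data, passing the limit was not always enough; inconclusive = only one of those two conditions holds; inactive = neither condition holds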
IDH1 R132H inh: blocks human IDH1 R132H reductase activity. 70,000 tested, 0.18% active. AID 624101. inhibition, % at 10 µM. diaphorase/resazurin fluorescence, 60 min; in the data active = inhibition above about 34%; inconclusive = no clear call, values can overlap the other calls; inactive = below about 11%;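 also: 0% = DMSO and 100% = no enzyme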
Target sequence (O75874 whole entry R132H): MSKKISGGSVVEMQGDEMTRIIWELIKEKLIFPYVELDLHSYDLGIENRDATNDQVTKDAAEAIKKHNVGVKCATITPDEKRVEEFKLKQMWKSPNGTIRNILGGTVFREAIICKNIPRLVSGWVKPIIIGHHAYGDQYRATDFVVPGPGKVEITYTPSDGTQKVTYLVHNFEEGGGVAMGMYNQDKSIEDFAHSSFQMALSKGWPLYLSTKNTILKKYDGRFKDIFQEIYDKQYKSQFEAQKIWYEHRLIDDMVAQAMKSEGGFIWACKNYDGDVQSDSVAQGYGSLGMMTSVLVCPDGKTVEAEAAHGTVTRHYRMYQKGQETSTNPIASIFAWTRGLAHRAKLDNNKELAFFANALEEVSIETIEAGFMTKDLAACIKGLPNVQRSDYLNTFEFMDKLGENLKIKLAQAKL
GASC1 inh: inhibitors of human demethylase GASC-1 KDM4C | GST-KDM4C 2-372, H3K9me3 peptide, LANCE TR-FRET | inhibition, % at 12.5 µM | 96,000 tested, 0.15% active | AID 720574;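 active = mean replicate inhibition above about 25%, with at least 55% of replicates also reaching it, limit read from the data, passing the limit was not always enough; inconclusive = only one of those two conditions met; inactive = neither condition met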
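Material: N-terminal GST-fused human GASC-1 (KDM4C) fragment, residues 2-372. Input: 10 nM enzyme. Incubation: enzyme reaction 30 min, then detection 60 min, both room temperature. Doses: one test concentration per compound. Read-out basis: inhibition from TR-FRET ratio decrease. Detection: LANCE TR-FRET, excitation 340 nm, emissions 618 and 671 nm.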
T cruzi growth-2: inhibitors of T. cruzi proliferation; 5,600 tested, 72% active; shares compounds with T cruzi growth-1; T. cruzi beta-gal in NIH3T3, GalScreen luminescence, 90 h; inhibition, % at 8.35 µM;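 active = mean replicate inhibition above about 95% and at least 55% of replicates individually reaching it, limit read from the data; inconclusive = only one of the two criteria is met; inactive = neither criterion is met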
T cruzi growth-3: inhibitors of T. cruzi proliferation | inhibition, % at 2.09 µM | T. cruzi beta-gal in NIH3T3, GalScreen luminescence, 90 h | shares compounds with T cruzi growth-1 | 5,600 tested, 21% active;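 active = mean inhibition above about 95%, with at least 55% of replicates also reaching it, limit read from the data; inconclusive = meets just one of the two conditions; inactive = meets neither condition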;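 also: plate controls were neutral control median for no effect and positive control median for full effect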
NIH3T3 tox: kills mouse NIH/3T3 fibroblasts | shares compounds with T cruzi growth-1 | NIH/3T3 viability, CellTiter-Glo ATP luminescence, 90 h | cytotoxicity (signal decrease), % at 8.35 µM | 5,600 tested, 14% active | AID 651742;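 active = mean signal decrease across replicates above about 35% based on untreated-well scatter, with enough replicates individually passing, limit read from the data; inconclusive = no rule stated though some were filed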;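 also: 0% = median of neutral control wells and 100% = median of positive control wells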
3T3 cytotox 2: NIH/3T3 (mouse) viability loss; shares compounds with T cruzi growth-1; NIH/3T3 viability, CellTiter-Glo ATP luminescence, 90 h; inhibition, % at 24.9 µM; 5,600 tested, 56% active;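 active = mean loss of cell viability signal at or above a set limit, and enough replicates individually reaching it; inconclusive = meets only the mean limit or only the replicate share; inactive = meets neither condition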;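 also: 0% = median of neutral control wells and 100% = median of positive control wells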
* hit, by the source's call. The list is not random: actives were taken first. Their share in the collection is about 5.9%.

For C[C@@H]1CN([C@@H](C)CO)C(=O)c2cc(C#CCC3CCCC3)cnc2O[C@H]1CN(C)C(=O)CC1CC1 the results were Pf Dd2 growth -33, T cruzi growth-1 100*, IDH1 R132H inh 0, GASC1 inh -2, T cruzi growth-2 inconclusive, T cruzi growth-3 48, NIH3T3 tox 21 and 3T3 cytotox 2 39*.
`O=C(Nc1ccccc1F)N1CCCCN2[C@@H](CO)[C@H](c3ccc(C#Cc4ccccc4)cc3)[C@@H]2C1` gave Pf Dd2 growth -78, T cruzi growth-1 95*, GASC1 inh -1, T cruzi growth-2 inconclusive, T cruzi growth-3 115*, NIH3T3 tox 119* and 3T3 cytotox 2 104*.
Screening Cc1cccc(-c2ccc([C@H]3[C@@H](CO)N4CCCCN(S(=O)(=O)c5cn(C)cn5)C[C@@H]34)cc2)c1 returned Pf Dd2 growth 6, T cruzi growth-1 -40 and GASC1 inh -2.
For CC(C)C#Cc1ccc2c(c1)O[C@H](CN(C)Cc1ccccn1)[C@@H](C)CN([C@H](C)CO)S2(=O)=O the results were Pf Dd2 growth -72, T cruzi growth-1 inconclusive, IDH1 R132H inh -7, T cruzi growth-2 102*, T cruzi growth-3 74, NIH3T3 tox 65* and 3T3 cytotox 2 54*.
Screening CS(=O)(=O)N(CC(=O)Nc1cccc([N+](=O)[O-])c1)c1ccc(F)c(Cl)c1 returned IDH1 R132H inh 0.
Screening COC(=O)c1ccccc1NC(=O)c1cccc(NC(=O)CSc2ccccc2)c1C returned IDH1 R132H inh 0.
`C[C@H]1CN([C@@H](C)CO)C(=O)c2cccc(NC(=O)c3ccncc3)c2O[C@H]1CN(C)Cc1ccc(-c2ccccc2)cc1` gave Pf Dd2 growth -38, T cruzi growth-1 107, IDH1 R132H inh -4 and GASC1 inh 1.
`Cc1ccc(S(=O)(=O)N(C)C[C@H]2Oc3c(NC(=O)c4nc5ccccc5s4)cccc3C(=O)N([C@@H](C)CO)C[C@@H]2C)cc1` gave Pf Dd2 growth -66, T cruzi growth-1 115*, GASC1 inh 10, T cruzi growth-2 inconclusive, T cruzi growth-3 93, NIH3T3 tox 10 and 3T3 cytotox 2 44*.
`O=C1c2c(O)cc(O)c([C@@H]3C(=O)c4c(O)cc(O)cc4O[C@H]3c3ccc(O)cc3)c2O[C@@H](c2ccc(O)cc2)[C@@H]1O` gave IDH1 R132H inh 3.
Screening Cc1cc(C(=O)Nc2cccc3c2O[C@@H](CN(C)Cc2ccc(C(=O)Nc4ccccc4N)cc2)[C@@H](C)CN([C@H](C)CO)C3=O)n(C)n1 returned Pf Dd2 growth -85*, T cruzi growth-1 106*, GASC1 inh -2, T cruzi growth-2 104*, T cruzi growth-3 98*, NIH3T3 tox -7 and 3T3 cytotox 2 -8.
COc1ccc(Oc2c(C(F)(F)F)oc3cc(OCC(=O)Nc4ccccc4F)ccc3c2=O)cc1 was read as IDH1 R132H inh 0.
CC1=C(CCC2=CC(=O)OC2O)[C@@]2(C)CCC[C@]3(C)C(=O)OC(C1=O)[C@@H]32 (stereo not given in full) was read as IDH1 R132H inh 1.
For Cc1cc(OCC(=O)Nc2ccccc2N2CCN(C)CC2)cc(C)c1Cl the results were IDH1 R132H inh 0.
For Cn1c(SCC(=O)Nc2ccc(Oc3ccccc3)cc2)nnc1-c1ccccc1Cl the results were IDH1 R132H inh -1.
C[C@@H]1CN([C@H](C)CO)C(=O)c2cccc(NC(=O)CCCCCC(=O)Nc3ccccc3N)c2O[C@@H]1CN(C)C was read as Pf Dd2 growth -42, IDH1 R132H inh 0 and GASC1 inh -1.
Screening COc1ccc(NC(=O)N(C)C[C@@H]2OCCCC[C@@H](C)Oc3ccc(NC(=O)Nc4ccc(C(F)(F)F)cc4)cc3C(=O)N([C@H](C)CO)C[C@H]2C)cc1 returned Pf Dd2 growth 15, T cruzi growth-1 28, IDH1 R132H inh 1 and GASC1 inh -2.
For Cc1ccc(S(=O)(=O)N(C)C[C@@H]2OCCCC[C@H](C)Oc3ccc(NC(=O)c4ccccc4)cc3C(=O)N([C@H](C)CO)C[C@@H]2C)cc1 the results were Pf Dd2 growth -72, T cruzi growth-1 95*, IDH1 R132H inh -2, GASC1 inh 0, T cruzi growth-2 104*, T cruzi growth-3 55, NIH3T3 tox -14 and 3T3 cytotox 2 inconclusive.
O=C(Cn1cnc2scc(-c3cccc([N+](=O)[O-])c3)c2c1=O)Nc1cccc(C(F)(F)F)c1 was read as IDH1 R132H inh 0.
Screening C[C@@H]1CCCCO[C@@H](CN(C)Cc2ccc(C(F)(F)F)cc2)[C@H](C)CN([C@@H](C)CO)C(=O)c2cc(N(C)C)ccc2O1 returned Pf Dd2 growth -2, T cruzi growth-1 93, IDH1 R132H inh -4 and GASC1 inh 9.
`C[C@@H]1CN([C@@H](C)CO)C(=O)c2cc(NC(=O)Nc3ccc(C(F)(F)F)cc3)ccc2O[C@@H](C)CCCCO[C@H]1CN(C)Cc1ccc(C(F)(F)F)cc1` gave Pf Dd2 growth -68, T cruzi growth-1 inconclusive, IDH1 R132H inh -1, GASC1 inh 0, T cruzi growth-2 -41, T cruzi growth-3 -40, NIH3T3 tox 6 and 3T3 cytotox 2 -11.
`Cc1ccc(S(=O)(=O)N(C)C[C@H]2OCCCC[C@@H](C)Oc3ccc(NS(=O)(=O)c4cccs4)cc3C(=O)N([C@@H](C)CO)C[C@@H]2C)cc1` gave Pf Dd2 growth -14, T cruzi growth-1 inconclusive, IDH1 R132H inh 2, GASC1 inh 0, T cruzi growth-2 107*, T cruzi growth-3 53, NIH3T3 tox -3 and 3T3 cytotox 2 15.
C[C@@H]1CCCCO[C@@H](CN(C)S(=O)(=O)c2ccc(F)cc2)[C@H](C)CN([C@@H](C)CO)C(=O)c2cc(NS(=O)(=O)c3ccc(Cl)cc3)ccc2O1 was read as Pf Dd2 growth -56, T cruzi growth-1 103*, IDH1 R132H inh 1, GASC1 inh 0, T cruzi growth-2 95*, T cruzi growth-3 95, NIH3T3 tox 6 and 3T3 cytotox 2 34*.
`COc1ccc(NC(=S)N(C)Cc2c(C)nn(C)c2C)c(OC)c1` gave IDH1 R132H inh 0.
